# Reference: ChEMBL document CHEMBL1139875, “Discovery of 4-aminobutyric acid derivatives possessing anticonvulsant and antinociceptive activities: a hybrid pharmacophore approach” (2007)
# Active and inactive are the calls of the source. The rule behind the calls is not given here.
# Assays:
# [1] = system: Mus musculus; experiment: Anticonvulsant activity in Swiss Albino mouse at 300 mg/kg, ip after 0.5 hr by MES test; type: functional, organism-based; design: dose 300 mg/kg
# How it was run: (§1)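 Mice (Swiss, 20-25 g) given i.p. doses of 30, 100 and 300 mg/kg under ADD program protocols, three per group, examined at 0.5 and 4 h in MES, scPTZ, scSTY or scPIC seizure tests. Value is the minimum dose protecting half or more of the mice.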
# [2] = system: Mus musculus; experiment: Anticonvulsant activity in Swiss Albino mouse at 300 mg/kg, ip after 4 hrs by MES test; type: functional, organism-based; design: dose 300 mg/kg; how it was run: as §1
# [3] = system: Mus musculus; experiment: Anticonvulsant activity in Swiss Albino mouse at 300 mg/kg, ip after 0.5 hr by scPTZ test; type: functional, organism-based; design: dose 300 mg/kg; how it was run: as §1
# [4] = system: Mus musculus; experiment: Anticonvulsant activity in Swiss Albino mouse at 300 mg/kg, ip after 0.5 hr by scSTY test; type: functional, organism-based; design: dose 300 mg/kg; how it was run: as §1
# [5] = system: Mus musculus; experiment: Anticonvulsant activity in Swiss Albino mouse at 300 mg/kg, ip after 4 hrs by scSTY test; type: functional, organism-based; design: dose 300 mg/kg; how it was run: as §1
# [6] = system: Mus musculus; experiment: Anticonvulsant activity in Swiss Albino mouse at 300 mg/kg, ip after 0.5 hr by scPIC test; type: functional, organism-based; design: dose 300 mg/kg; how it was run: as §1
# [7] = system: Mus musculus; experiment: Anticonvulsant activity in Swiss Albino mouse at 300 mg/kg, ip after 4 hrs by scPIC test; type: functional, organism-based; design: dose 300 mg/kg; how it was run: as §1
# [8] = system: Mus musculus; experiment: Neurotoxicity in Swiss Albino mouse at 300 mg/kg, ip after 0.5 hr by rotarod test; type: functional, organism-based; design: dose 300 mg/kg
# How it was run: (§2)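 Swiss mice (20-25 g) are trained on an accelerating rotorod (10 rpm, 3.2 cm rod), then injected i.p. at 30, 100 or 300 mg/kg, with three per group. Neurotoxicity means failure to keep equilibrium for at least 1 min in each of three trials, checked at 0.5 and 4 h. The value reported is the minimum dose affecting half or more of the mice.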
# [9] = system: Mus musculus; experiment: Neurotoxicity in Swiss Albino mouse at 300 mg/kg, ip after 4 hrs by rotarod test; type: functional, organism-based; design: dose 300 mg/kg; how it was run: as §2
# [10] = system: Mus musculus; experiment: Analgesic activity in Swiss Albino mouse assessed as number of acetic acid-induced writhing per 30 min after 100 mg/kg, ip; type: functional
# How it was run: (§3)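 Mice in groups of six dosed i.p. at 100 mg/kg, controls receiving 30% v/v PEG 400 in water. Writhing induced by i.p. 0.1 mL of 3% v/v acetic acid 1 h after drug. Writhes (abdominal stretch with at least one hind limb extended) counted over 30 min; % inhibition calculated. Mean ± SEM, Student's t test.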
# [11] = system: Mus musculus; experiment: Analgesic activity in Swiss Albino mouse assessed as inhibition of acetic acid-induced writhing responses at 100 mg/kg, ip; type: functional; details: for inhibition in vivo at 100 mg/kg: route intraperitoneal; how it was run: as §3
# [12] = system: Rattus norvegicus; experiment: Anti-dynamic allodynia effect in Sprague-Dawley rat SNL model assessed as latency to paw withdrawal 100 mg/kg, ip after 0.5 hr; type: functional; details: route intraperitoneal
# How it was run: (§4)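 Left L5 spinal nerve ligation rats, tested preoperatively and 9 days postoperatively, then given 100 mg/kg i.p. (vehicle 30% v/v PEG 400 in water). After 10 min acclimatization, plantar surface of affected paw stroked mildly with a cotton-bud; paw lift response recorded. n = 4; retested 0.5-2.5 h post-dose.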
# [13] = system: Rattus norvegicus; experiment: Anti-dynamic allodynia effect in Sprague-Dawley rat SNL model assessed as latency to paw withdrawal 100 mg/kg, ip after 1 hr; type: functional; details: route intraperitoneal; how it was run: as §4
# [14] = system: Rattus norvegicus; experiment: Anti-dynamic allodynia effect in Sprague-Dawley rat SNL model assessed as latency to paw withdrawal 100 mg/kg, ip after 1.5 hrs; type: functional; details: route intraperitoneal; how it was run: as §4
# [15] = system: Rattus norvegicus; experiment: Anti-dynamic allodynia effect in Sprague-Dawley rat SNL model assessed as latency to paw withdrawal 100 mg/kg, ip after 2 hrs; type: functional; details: route intraperitoneal; how it was run: as §4
# [16] = system: Rattus norvegicus; experiment: Anti-dynamic allodynia effect in Sprague-Dawley rat SNL model assessed as latency to paw withdrawal 100 mg/kg, ip after 2.5 hrs; type: functional; details: route intraperitoneal; how it was run: as §4
# [17] = system: Rattus norvegicus; experiment: Antihyperalgesic effects in Sprague-Dawley rat CCI model assessed as duration of paw withdrawal at 100 mg/kg, ip after 0.5 hr; type: functional; details: route intraperitoneal
# [18] = system: Rattus norvegicus; experiment: Antihyperalgesic effects in Sprague-Dawley rat CCI model assessed as duration of paw withdrawal at 100 mg/kg, ip after 1 hr; type: functional; details: route intraperitoneal
# [19] = system: Rattus norvegicus; experiment: Antihyperalgesic effects in Sprague-Dawley rat CCI model assessed as duration of paw withdrawal at 100 mg/kg, ip after 1.5 hrs; type: functional; details: route intraperitoneal
# [20] = system: Rattus norvegicus; experiment: Antihyperalgesic effects in Sprague-Dawley rat CCI model assessed as duration of paw withdrawal at 100 mg/kg, ip after 2 hrs; type: functional; details: route intraperitoneal
# [21] = system: Rattus norvegicus; experiment: Antihyperalgesic effects in Sprague-Dawley rat CCI model assessed as duration of paw withdrawal at 100 mg/kg, ip after 2.5 hrs; type: functional; details: route intraperitoneal
# [22] = system: Rattus norvegicus; experiment: Effect on spontaneous pain in Sprague-Dawley rat SNL model assessed as duration of paw withdrawal at 100 mg/kg, ip after 0.5 hr; type: functional; details: route intraperitoneal
# How it was run: (§5)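 Rats underwent left L5 spinal nerve ligation (Kim and Chung) under i.p. pentobarbital (65 mg/kg). Spontaneous pain is recorded for 5 min after 10 min acclimatization, as cumulative duration the ipsilateral paw is lifted, excluding locomotor lifts. Dosing is 100 mg/kg i.p. in 30% v/v PEG 400/water, with testing at 0.5–2.5 h. Four rats, mean ± SEM versus predrug, one-way ANOVA with Bonferroni.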
# [23] = system: Rattus norvegicus; experiment: Effect on spontaneous pain in Sprague-Dawley rat SNL model assessed as duration of paw withdrawal at 100 mg/kg, ip after 1 hr; type: functional; details: route intraperitoneal; how it was run: as §5
# [24] = system: Rattus norvegicus; experiment: Effect on spontaneous pain in Sprague-Dawley rat SNL model assessed as duration of paw withdrawal at 100 mg/kg, ip after 1.5 hrs; type: functional; details: route intraperitoneal; how it was run: as §5
# [25] = system: Rattus norvegicus; experiment: Effect on spontaneous pain in Sprague-Dawley rat SNL model assessed as duration of paw withdrawal at 100 mg/kg, ip after 2 hrs; type: functional; details: route intraperitoneal; how it was run: as §5
# [26] = system: Rattus norvegicus; experiment: Effect on spontaneous pain in Sprague-Dawley rat SNL model assessed as duration of paw withdrawal at 100 mg/kg, ip after 2.5 hrs; type: functional; details: route intraperitoneal; how it was run: as §5
# [27] = system: Rattus norvegicus; experiment: Antihyperalgesic effects in Sprague-Dawley rat SNL model assessed as duration of paw withdrawal at 100 mg/kg, ip after 0.5 hr, ip; type: functional; details: route intraperitoneal
# How it was run: (§6)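 L5 SNL rats (n = 4), dosed 100 mg/kg i.p. (vehicle 30% v/v PEG 400 in water). Pin-prick to midplantar ipsilateral left hindpaw; withdrawal duration, mean of three responses; ≥2 s defined abnormal. Mean ± SEM; one-way ANOVA with Bonferroni versus predrug.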
# [28] = system: Rattus norvegicus; experiment: Antihyperalgesic effects in Sprague-Dawley rat SNL model assessed as duration of paw withdrawal at 100 mg/kg, ip after 1 hr, ip; type: functional; details: route intraperitoneal; how it was run: as §6
# [29] = system: Rattus norvegicus; experiment: Antihyperalgesic effects in Sprague-Dawley rat SNL model assessed as duration of paw withdrawal at 100 mg/kg, ip after 1.5 hrs, ip; type: functional; details: route intraperitoneal; how it was run: as §6
# [30] = system: Rattus norvegicus; experiment: Antihyperalgesic effects in Sprague-Dawley rat SNL model assessed as duration of paw withdrawal at 100 mg/kg, ip after 2 hrs, ip; type: functional; details: route intraperitoneal; how it was run: as §6
# [31] = system: Rattus norvegicus; experiment: Antihyperalgesic effects in Sprague-Dawley rat SNL model assessed as duration of paw withdrawal at 100 mg/kg, ip after 2.5 hrs, ip; type: functional; details: route intraperitoneal; how it was run: as §6
# [32] = system: Rattus norvegicus; experiment: Effect on spontaneous pain in Sprague-Dawley rat CCI model assessed as duration of paw withdrawal at 100 mg/kg, ip after 0.5 hr; type: functional; details: route intraperitoneal
# How it was run: (§7)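 CCI rats (n = 4) dosed 100 mg/kg i.p. (vehicle 30% v/v PEG 400 in water). After 10 min acclimatization in a cage 5 cm above ground, cumulative time the ipsilateral paw was held off the floor over 5 min recorded, excluding locomotion lifts. Mean ± SEM; ANOVA/Bonferroni versus predrug.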
# [33] = system: Rattus norvegicus; experiment: Effect on spontaneous pain in Sprague-Dawley rat CCI model assessed as duration of paw withdrawal at 100 mg/kg, ip after 1 hr; type: functional; details: route intraperitoneal; how it was run: as §7
# [34] = system: Rattus norvegicus; experiment: Effect on spontaneous pain in Sprague-Dawley rat CCI model assessed as duration of paw withdrawal at 100 mg/kg, ip after 1.5 hrs; type: functional; details: route intraperitoneal
# How it was run: (§8)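 Unilateral CCI of sciatic nerve (Bennett and Xie) in Sprague-Dawley rats under i.p. pentobarbital sodium (65 mg/kg). Spontaneous pain is scored over 5 min after 10 min acclimatization, as cumulative time the ipsilateral paw is held off the floor. Paw lifts from locomotion or repositioning are excluded. Drug is given at 100 mg/kg i.p. with 30% v/v PEG 400 vehicle. Mean ± SEM, n = 4, compared with predrug by ANOVA/Bonferroni.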
# [35] = system: Rattus norvegicus; experiment: Effect on spontaneous pain in Sprague-Dawley rat CCI model assessed as duration of paw withdrawal at 100 mg/kg, ip after 2 hrs; type: functional; details: route intraperitoneal; how it was run: as §8
# [36] = system: Rattus norvegicus; experiment: Effect on spontaneous pain in Sprague-Dawley rat CCI model assessed as duration of paw withdrawal at 100 mg/kg, ip after 2.5 hrs; type: functional; details: route intraperitoneal; how it was run: as §8
Structure (SMILES),Activity [1],Activity [2],Activity [3],Activity [4],Activity [5],Activity [6],Activity [7],Activity [8],Activity [9],Activity ([10]; route intraperitoneal),inhibition in vivo at 100 mg/kg [11],Activity [12],Activity [13],Activity [14],Activity [15],Activity [16],Activity [22],Activity [23],Activity [24],Activity [25],other results
O=C(O)CCCNC(=O)NN=C1CCCCC1,inactive,inactive,Active,inactive,inactive,Active,inactive,inactive,inactive,32,82%,5.2 s,5.6 s,1.8 s,0.2 s,0.24 s,21.2 s,20.2 s,10.8 s,10.6 s,Activity [17]: 20.3 s; Activity [18]: 24.8 s; Activity [19]: 4.8 s; Activity [20]: 5.2 s; Activity [21]: 7 s; Activity [26]: 10.8 s; Activity [27]: 14.7 s; Activity [28]: 19.7 s; Activity [29]: 15.6 s; Activity [30]: 11.3 s; Activity [31]: 12.8 s
O=C(O)CCCNC(=O)N/N=C/c1ccc([N+](=O)[O-])cc1,inactive,inactive,inactive,inactive,inactive,inactive,inactive,Active,inactive,18.7,90%,14.5 s,4.3 s,1.5 s,1.8 s,1.34 s,,,,,Activity [32]: 10.2 s; Activity [33]: 9.2 s; Activity [34]: 13.6 s; Activity [35]: 11.3 s; Activity [36]: 17.2 s
CC(=O)Oc1ccccc1C(=O)O [ASPIRIN],inactive,inactive,inactive,inactive,inactive,inactive,inactive,inactive,inactive,5.7,97%,,,,,,,,,,
C/C(=N\NC(=O)NCCCC(=O)O)c1ccc([N+](=O)[O-])cc1,inactive,inactive,inactive,inactive,inactive,inactive,inactive,inactive,inactive,61,67%,,,,,,,,,,
O=C(O)CCCNC(=O)NN=C(c1ccccc1)c1ccccc1,Active,inactive,inactive,Active,Active,Active,Active,Active,inactive,13.3,93%,,,,,,15.1 s,18.5 s,13.4 s,10.9 s,Activity [26]: 8.8 s; Activity [27]: 18.4 s; Activity [28]: 19.9 s; Activity [29]: 18.5 s; Activity [30]: 13.7 s; Activity [31]: 15 s
CCC1(C)CC(=O)NC1=O (stereo unspecified),inactive,inactive,Active,inactive,inactive,inactive,inactive,inactive,inactive,,,,,,,,,,,,Activity [10]: inactive; Activity [11]: inactive
